SMILES strings stand for the structures.

The target of assay [1] is T1, full-length DnaG (Bacillus subtilis, UniProt P05096).
T1 sequence (P05096 1-603): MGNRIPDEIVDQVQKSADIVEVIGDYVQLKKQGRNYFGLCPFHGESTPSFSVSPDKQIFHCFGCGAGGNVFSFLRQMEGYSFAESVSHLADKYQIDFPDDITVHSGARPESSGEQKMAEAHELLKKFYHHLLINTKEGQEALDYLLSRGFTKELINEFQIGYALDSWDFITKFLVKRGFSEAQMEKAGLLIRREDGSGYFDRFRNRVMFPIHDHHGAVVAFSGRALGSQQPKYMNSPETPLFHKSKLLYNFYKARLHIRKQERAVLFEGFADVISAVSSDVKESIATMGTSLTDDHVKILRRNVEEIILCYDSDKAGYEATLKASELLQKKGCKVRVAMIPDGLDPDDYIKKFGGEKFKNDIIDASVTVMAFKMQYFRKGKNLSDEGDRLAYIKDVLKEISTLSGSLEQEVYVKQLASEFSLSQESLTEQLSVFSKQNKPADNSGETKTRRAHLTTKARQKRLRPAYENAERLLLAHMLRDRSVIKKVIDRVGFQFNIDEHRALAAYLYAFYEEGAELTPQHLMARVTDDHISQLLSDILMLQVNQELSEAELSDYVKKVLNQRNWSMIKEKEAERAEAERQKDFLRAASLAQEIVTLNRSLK
Format: biochemical. A digest of the protocol: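 Full-length His-tagged DnaG, Ni-affinity purified, at 100 nM was added last to 500 nM ssDNA template with 0.4 mM ATP, CTP, UTP and GTP at 0, 12.5, 25, 50, 100, 200 or 400 μM, preincubated ± inhibitor. Buffer: 50 mM Tris pH 7.5 with Mg2+, Mn2+, Ca2+ and 10 mM DTT. Incubated 37°C, 30 min; heteroduplex dye fluorescence read at four time points. V0 per enzyme; Ki fitted to competitive/uncompetitive/noncompetitive/mixed models; n≥3.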

The target of assay [2] is DnaG(ZBD+RPD) (Bacillus subtilis, UniProt P05096). Type of assay: biochemical. A digest of the protocol: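 His-tagged DnaGΔ440-603 (ZBD+RPD), expressed in BL21(DE3) cells and Ni-affinity purified, used at 200 nM. Template (500 nM ssDNA) and NTPs (0.4 mM ATP, CTP, UTP; GTP 0–400 μM) briefly preincubated ± inhibitor before enzyme. Buffer: 50 mM Tris pH 7.5, 10 mM Mg acetate, 5 mM MnCl2, 5 mM CaCl2. Ran at 37°C. Dye read at 5, 10, 20 and 30 min (ex 485/em 528 nm). V0 was normalised to enzyme, and Ki came from inhibition-model fits; n≥3.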

In turn, `Nc1nc2c(ncn2[C@@H]2O[C@H](COP(=O)(O)OP(=O)(O)O)[C@@H](OP(=O)(O)OP(=O)(O)O)[C@H]2O)c(=O)[nH]1` [ppGpp] had a Ki in assay [1] of 777 ± 110 µM.
Consider `Nc1nc2c(ncn2[C@@H]2O[C@H](COP(=O)(O)OP(=O)(O)OP(=O)(O)O)[C@@H](OP(=O)(O)OP(=O)(O)O)[C@H]2O)c(=O)[nH]1` [pppGpp], for which the Ki in assay [1] amounted to 163 ± 37 µM; in assay [2], 115 ± 17.8 µM.

What is called Ki is a measure of affinity in units of concentration, obtained from inhibition or displacement.

The values are drawn from PMC8453095 (Journal of molecular biology, 2021).
